In the EternaBench riboswitch data:

Tested on: MS2 coat protein
Assay: apparent Kd, MS2 coat protein; higher = weaker binding; RNA-MaP array; FMN 200 µM where present
Summary of the method: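 Binding was read on Illumina sequencing-chip clusters where stalled E. coli RNA polymerase had transcribed each design. A titration of SNAP-549-labelled MS2 coat protein began at 0.7 or 1.5 nM and doubled to 3 µM, once without ligand and once with constant ligand, in 100 mM Tris-HCl pH 7.5, 80 mM KCl, 4 mM MgCl2, BSA, DTT, yeast tRNA and Tween-20. The apparent Kd is the median of filtered per-cluster binding-curve fits, based on green signal normalised to red-channel RNA signal and control-cluster median Fmax.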

[1] = designed as: OFF switch for flavin mononucleotide, no ligand
[2] = ligand present: flavin mononucleotide, designed as: OFF switch for flavin mononucleotide
[3] = designed as: ON switch for flavin mononucleotide, no ligand
[4] = ligand present: flavin mononucleotide, designed as: ON switch for flavin mononucleotide

Sequence	apparent Kd [1] [nM]	apparent Kd [2] [nM]	apparent Kd [3] [nM]	apparent Kd [4] [nM]
AGAAACUAGGAGAAGGACAUAUGACCAAGACGAAACAUGAGGAUCACCCAUGUAGGAUAUCCUAGUUUCAGGAUCGUGAGAUCA	5.47	7.97	–	–
ACGACUAGAGGAUAUACAUGAGGAUCACCCAUGUAACUGUCAGGAGACUGACGGAGAUGUAGAAGGCUAGUCGA	16.6	39.2	–	–
ACAUGAGGAUCACCCAUGUUCACAUAGGAUAUUGAUUAUAUUGGUUUAAGAAUAGUAAUUGACCACAAGAAGGAUGCCUGAUCU	–	–	12.2	9.7
CACGGCGUAUCAGGAUAUGUGGGUGUCUGGACAUGAGGAUCACCCAUGUAAACAGUAUUAGCCGUGCAGAAGGGAUCCGCUGUA	–	–	39	65.2
UGUGUUAUUGGAGGAUAUCGAUAUCAAACAUGAGGAUCACCCAUGUUGAGGAUCACACAUGUCCAUGAGAAGGCCGACGUAGUG	–	–	10.5	10.5
AAACCUAUAGGAUAUACAUGAGGAUCACCCAUGUUGCGAUUUUUUAGGUAACAGAUCCGUAGAAGGGUAGGUCA	36.4	66.6	–	–
UAAACACCCUCAUGUACCUGAGGACAUGAGGAUCACCCAUGUGAGGAUAUAGCCAUUAAAUCUAACUAGAAGGUAUAGGAAAUC	772	612	–	–
GCUUUCGCAUGAGGAUAUGCUCGAGUUUAGAGAGCAGAAGGCAUGUCAUAAGACAUGAGGAUCACCCAUGUAGUUAAAAUUGCA	–	–	164	10.7
UCAUGAAGGGCAGGAUAUGGACAUGAGGAUCACCCAUGUACAUGGGAUAAUAUACUAAAUUAAUACUAGAAGGGUUACAUAAAU	37.2	24.6	–	–
CAGUCUACAGGAUAUACAUGAGGAUCACCCAUGUAAAUUCACUUUCGGUAGUCUACAUGUAGAAGGGUAGACUG	125	38.8	–	–
UUGGACGUCGUAGGAAAUGUAGGAUAUUCCUACAUGAGGAUCACCCAUGUUGACAUGGAAGAAGGACAGAAGGACGAUGUCCAU	–	–	517	11
GGACGCUAAGGAUAUACAUGAGGAUCACCCAUGUAGCCCGAAAGGGCGCGUUCCUUCUGUAGAAGGUGGCUAAA	17	25.4	–	–
UGACCCUGGAUGAGUGUUUAGACAUGAGGAUCACCCAUGUCUGAGGAUAUGCGGCAUCAAUAACAGCAGAAGGCAGACUUGGGU	133	41.2	–	–
AGGUCGGGAUAAGGGCAUUCGACUCAGGAUAUGGGAGGUUUACAUGAGGAUCACCCAUGUUUCACCCAGAAGGGAGUUCAAACU	–	–	7.59	5.84
UGUUGUAUUACAGGAUAUCUAUGAUUUUUAUAUAGAGAAGGGUAUUCACAUGAGGAUCACCCAUGUAUAUACGAGGAAGUUGUG	–	–	49	56
AGCUCGCGAAGAGGAUAUACAGCGGCGACCUAUCAUGAUGAGCGGGUUACAUGAGGAUCACCCAUGUAGAAGGCUUCCCGACUC	17.9	52.2	–	–
CCGCAUAAGCAGGAUAUCGUAUCGGAAACGAUACGAGAAGGGUUAACAUGAGGAUCACCCAUGUUCCUUAACGG	17.9	18.2	–	–
UGCAUGUAAGGAUAUGCAACCUGCGCUCAUUAGCAGGUCAAGCAGAAGGUACAUGAGGAUCACCCAUGUGUCCG	31.2	156	–	–
AAAACAUGAGGAUCACCCAUGUAAAGAUCGGUUAAUAGAGGUGAGGAUAUACGAACUUAAAGGUGGUAGAAGGCACUGGGUACA	–	–	71.6	53.3
CAUUAUUAUCGAGGAUAUCGUAUUGAGAUACUAUGAGAAGGCGGGAUAAACAUGAGGAUCACCCAUGUGAGCCGGAUGCUUGUG	17.1	14.8	–	–
AAAUAGCAUGAGGAUAUUGGACUGGAUUCAGUACGAGAAGGCAUGACAUGAGGAUCACCCAUGUUUUGUUGGGA	51.7	202	–	–

Sequence	apparent Kd [1] [nM]	apparent Kd [2] [nM]	apparent Kd [3] [nM]	apparent Kd [4] [nM]
GGAGACCUCACAGGAUAUGCUGGACUUUGUCCAGCAGAAGGGUGAAACAUGAGGAUCACCCAUGUAAUGGUCUCCAAAUUUAAU	–	–	1030	55.6
GUCAGCCCGUGAGGAUAUACAACACUGCUUCGGCAGUGUAUUAAGAUCACAUGAGGAUCACCCAUGUAGAAGGCACGAGCUGAU	13.1	266	–	–
UUUAUGUCAGGAUAUUCGGAUAGGAAAACGAAAACCUAUCCGAAGAAGGGACAUGAGGAUCACCCAUGUAAAAA	217	151	–	–
AGUGGGCUAGGAUAUCGAUGAACUCACAUGAGGAUCACCCAUGUGUCUUCGGUGGGCUCACGAGAAGGAGUAAGUU	17.6	23.2	–	–
GCAGCACUUUAAAACAUGAGGAUCACCCAUGUCGAUUGUUAUGAGGAUAUGCAUCGGAUGAAGAUGCAGAAGGCAUUGUGCUGC	–	–	7.36	6.23
GGGUACAUCGGAGGAUAUCAUGUAAAUACAUGAGGAUCACCCAUGUCGAUGGAGACAUCGGAGAUUGAGAAGGCCGACGUACCG	–	–	187	9.15
GGCUAGUGAGGAUAUACGUGCACUCCUCAGUCGCCAGUCGGACAUGAGGAUCACCCAUGUAGAAGGUAUCGGCA	27.8	30.2	–	–
AAAAAACAUGAGGAUCACCCAUGUCGAAAGACAUGAGGAUAUGUACAGACUUCGGUCUGUACAGAAGGCAUGUCUU	–	–	37.3	15.2
AAACAAACAACGCAGGAUAUGCAAAAACCCACAUGAGGAUCACCCAUGUCCCAACAACAAACAAAGCAGAAGGGCGAACAAACAAA	–	–	105	55.4
GGAUGACAAAGUCAUCCUAUUCGAACAUGAGGAUCACCCAUGUAGGAUAUGCAACUCAAAGAGUUGCAGAAGGACAUGUGCUUU	34.7	166	–	–
AAAUUUUGUCAAGGAUAUGUAUUAUUGAUUUGAAAACAUGAGGAUCACCCAUGUAUAUGGUGGGAACAGAAGGUGAAUAAGUAA	202	236	–	–
CGUUUAUUUAUGGGUUUAGAUUAUGAGGAUAUCAUUUUUUUAUACAUGAGGAUCACCCAUGUUACUGAGAAGGCAUAAUUAACG	–	–	16.4	7.09
CGCUAUUACAUGAGGAUCACCCAUGUAUAUAUUGUAUUUUCGUAGGAUAUGCAGAAGAUUAAAGUGCAGAAGGACGUAAUAGCG	–	–	29.1	7.48
CAGGUAGACUGAGGAUAUACAAAGACCUAGUUUAUCUAGGUCAAAAUCACAUGAGGAUCACCCAUGUAGAAGGCAGUCUGCCUG	15.7	26	–	–
ACUCGACAUGAGGAUCACCCAUGUGAGGAUAUGGCCUGUUUGGCGUGUGCUGGCUCUGUCAGAAGGCGCGUGGG	41.7	89.3	–	–
GUGUAGAGAGGAUAUACAUGAGGAUCACCCAUGUGAAUAAGAUAGAAUAAGAUAAAGUGUAGAAGGCUUAGUGU	33.5	25.9	–	–
UGUCGGAGCAGAGGAUAUUACAUGAGGAUCACCCAUGUAUGAACCAAUAGCUCGAAACAGCAAUGUAAGAAGGCUGCUCCGACA	6.38	69.9	–	–
GCUAUAGAUGUAGGAUAUGAUAUAGAAGCUAUGUCAGAAGGACAUGAGGAUCACCCAUGUCAAUGGAUGGAGAGAAGAUAUGGC	64.2	69.3	–	–
GGAUAGGACAGAGGAUAUACGUGCUAGUGAUACUAGCAAAAUUUCCUCACAUGAGGAUCACCCAUGUAGAAGGCUGUCCUAUCG	15.5	453	–	–
UUUUAACAUGAGGAUCACCCAUGUGAGGAUAUCGAAAUUUAUAUUAAUAUUAAUUAAACGAGAAGGCACAUUUU	61.5	86.4	–	–
UUACUGCGAGGAUAUGCGAUCCAGACCAUGAUGUAAUUCCGACAUGAGGAUCACCCAUGUAGAAGGUGCAGUGG	22.4	27.1	–	–
